Test results as given in article PMC3162150 (Cancer Chemotherapy and Pharmacology, 2011).
Values joined by “and” are separate entries in the source; they are usually repeats but may differ in a detail not shown here. Equal entries are not always repeated. Where two headings read alike, the source gives them in different places.

Experiments:
[1] = 12-lead ECG monitoring during the core phase
[2] = cited from earlier work
[3] = cited from earlier work; remark: listed apart in the source
[4] = format: in vivo, human; conditions: for AUC0–∞ ratio (90% CI), panobinostat + ketoconazole / panobinostat alone / C max ratio (90% CI), panobinostat + ketoconazole / panobinostat alone: geometric mean ratio; for CL/F: geometric mean
CYP3A = experiment: Estimate of fraction of panobinostat cleared by CYP3A from AUC ratio; format: in vivo, human
[5] = Adverse events and laboratory safety assessment; format: in vivo, human
[6] = format: in vivo, human
Outline: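 Patients took 20 mg of the oral test compound each Monday, Wednesday and Friday from day 15 (extension phase) until disease progression or withdrawal. Before that, in cycle 1, they had single 20 mg doses on day 1 and day 8; the day 8 dose followed a CYP3A inhibitor given at 400 mg once daily on days 5–9. Laboratory assessments were done weekly during the extension.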

[7] = test system: human cytochrome P450 CYP3A4; conditions: in vitro; minor involvement of CYP2D6 and CYP2C19; no reference given; cited from earlier work
[8] = period 2 (ketoconazole only), N = 14
[9] = ref personal communication Margaret M Woo, Novartis
[10] = 20 mg panobinostat, ketoconazole 400 mg
[11] = 20 mg panobinostat, ketoconazole 400 mg, listed as panobinostat
[12] = extension phase, panobinostat 20 mg MWF, 13 patients
[13] = period 1 (panobinostat only), N = 14
[14] = period 3 (concomitant panobinostat and ketoconazole), N = 14

## CC(=O)N1CCN(c2ccc(OCC3COC(Cn4ccnc4)(c4ccc(Cl)cc4Cl)O3)cc2)CC1 (stereo not drawn) [ketoconazole, reference compound]
[1]; [8]
  Ectopic activity: 1 (7%) patients (%)
  New QTcB >450 ms: 2 (14%) patients (%)
  Sinus tachycardia: 0 patients (%)
  T wave changes: 1 (7%) patients (%)
  patients with other transient ECG abnormalities: 21%
[1]; period 2 (ketoconazole only, day 5 until day 8), N = 14
  QTcB increase >30 ms: 3 patients (%) and 3 (21%) patients (%)

## O=C(CCCCCCC(=O)Nc1ccccc1)NO [vorinostat, reference compound]
[2]; review of toxicities of HDAC inhibitors
  asymptomatic hypophosphatemia reported with single agent: 5%

## Cc1[nH]c2ccccc2c1CCNCc1ccc(/C=C/C(=O)NO)cc1 [Panobinostat]
[3]; [9]
  inter-individual variability in pharmacokinetics: 60%
  intra-individual variability in pharmacokinetics: 30%
[3]; two dose-escalation trials, dose between 20 and <60 mg
  dose dependence of C max and AUC: increase linearly with the dose
[4]; [10]
  change in T max or half-life in the presence of ketoconazole: No substantial change
  AUC0–∞ ratio (90% CI), panobinostat + ketoconazole / panobinostat alone: 1.8 (1.5–2.2)
  C max ratio (90% CI), panobinostat + ketoconazole / panobinostat alone: 1.6 (1.2–2.2)
[4]; after 20 mg dose on day 1, LLOQ 0.5 ng/ml
  residual panobinostat in plasma prior to the day 8 dose: No residual panobinostat was detectable
[4]; [11]
  AUC0–∞ ratio (90% CI), panobinostat + ketoconazole / panobinostat alone: 1.8
  C max ratio (90% CI), panobinostat + ketoconazole / panobinostat alone: 1.6
[4]; human, plasma, oral, 20 mg
  Tmax: 1 h
  half-life: 840 min
[4]; human, plasma, po, 20 mg
  AUC(0-inf): 133 ng·h/mL
  Cmax: 18.5 ng/mL
[4]; median (minimum and maximum difference)
  T max difference, panobinostat + ketoconazole vs panobinostat alone: 0.0 (−2.5 to 3.0) h
[4]; panobinostat 20 mg + ketoconazole 400 mg
  CL/F: 90.6 L/h
[4]; panobinostat 20 mg alone
  CL/F: 150.3 L/h
[2]; patients with Hodgkin's lymphoma, dose escalation, of 13 patients
  dose-limiting thrombocytopenia: four
[2]; patients with Hodgkin's lymphoma, dose escalation
  grade 3/4 thrombocytopenia: 10 out of 13
CYP3A; from fmCYP3A estimate
  contribution of CYP pathways to the overall metabolism: < 50%
CYP3A; in vivo
  fmCYP3A (fraction of panobinostat cleared by CYP3A): 0.4
[5]; core phase
  adverse events categorized as grade 1: 42.9 % of all events
  adverse events categorized as grade 2: 35.7 % of all events
[5]; core phase, N = 14
  anorexia, regardless of relationship to study drug: 4 patients
  diarrhea, regardless of relationship to study drug: 5 patients
  fatigue, regardless of relationship to study drug: 2 patients
  hypophosphatemia, regardless of relationship to study drug: 3 patients
  myalgia, regardless of relationship to study drug: 3 patients
  nausea, regardless of relationship to study drug: 3 patients
  vomiting, regardless of relationship to study drug: 4 patients
[5]; during the trial, nine out of fourteen patients
  asymptomatic hypophosphatemia of grade ≥ 2: 64%
[5]; [12]
  anorexia, regardless of relationship to study drug: 7 patients
  diarrhea, regardless of relationship to study drug: 8 patients
  fatigue, regardless of relationship to study drug: 7 patients
  hypophosphatemia, regardless of relationship to study drug: 9 patients
  vomiting, regardless of relationship to study drug: 8 patients
[5]; extension phase, single-agent panobinostat 20 mg oral MWF, 13 patients
  nausea, regardless of relationship to study drug: 10 patients
[5]; panobinostat administered for a prolonged period (extension phase)
  neutropenia: 2 patients
[1]; core phase (15 days; panobinostat 20 mg days 1 and 8, ketoconazole days 5–9)
  mean QTc increase at any moment compared with baseline: below 5%
[1]; core phase, all three periods
  increases in QTc ≥ 60 ms compared with baseline: No increases
[1]; [13]
  Ectopic activity: 2 (14%) patients (%)
  New QTcB >450 ms: 3 (21%) patients (%)
  QTcB increase >60 ms: 0 patients (%)
  ST segment depression: 0 patients (%)
  Sinus bradycardia: 0 patients (%)
  Sinus tachycardia: 0 patients (%)
  T wave changes: 2 (14%) patients (%)
  patients with other transient ECG abnormalities: 21%
[1]; [14]
  Ectopic activity: 2 (14%) patients (%)
  New QTcB >450 ms: 2 (14%) patients (%)
  QTcB increase >60 ms: 0 patients (%)
  ST segment depression: 2 (14%) patients (%)
  Sinus bradycardia: 0 patients (%)
  Sinus tachycardia: 2 (14%) patients (%)
  T wave changes: 2 (14%) patients (%)
  patients with other transient ECG abnormalities: 43%
[6]; Subj nr 00005, day 54, extension phase
  Fractional excretion of phosphate: 5.3 (day 54) %
[6]; Subj nr 00005, day 61, extension phase
  Fractional excretion of phosphate: 3.2 (day 61) %
[6]; Subj nr 00007, day 70, extension phase
  Fractional excretion of phosphate: 19.4 (day 70) %
[6]; Subj nr 00007, day 77, extension phase
  Fractional excretion of phosphate: 19.0 (day 77) %
[6]; Subj nr 00010, day 36, extension phase
  Fractional excretion of phosphate: 2.7 (day 36) %
[6]; Subj nr 00010, day 43, extension phase
  Fractional excretion of phosphate: 8.9 (day 43) %
[7]
  share of oxidative metabolism mediated by CYP3A4: 70–98%
